Data on seven molecules can be found in PMC7586407 (Journal of Medicinal Chemistry, 2020).

Data set [1] deals with T1, MIF (Homo sapiens, UniProt P14174).
T1 sequence (P14174 2-115 limits assumed): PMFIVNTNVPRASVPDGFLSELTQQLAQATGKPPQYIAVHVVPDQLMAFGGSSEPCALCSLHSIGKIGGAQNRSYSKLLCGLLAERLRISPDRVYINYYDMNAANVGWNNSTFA
Put plainly: FID assay with 7 as fluorescent indicator. The format is binding. Conditions: 7 50 nM, MIF 100 nM, PBS pH 7.4; calculated from EC50 by eq 1.

The target in data set [2] is T1, MIF. As to the kind of experiment: MIF tautomerase activity assay with 4-HPP as substrate. Particulars: for LE (ligand efficiency): LE = 1.4(−log IC50)/N; for LLE (lipophilic ligand efficiency): LLE = pIC50 – C log P.
The nature of data set [3]: Fluorescence quantum yield and fluorescence lifetime. The format is physicochemical. Particulars: relative to 4-MU, excitation 330 nm.
In data set [4] the test system is A549 cells. As to the kind of experiment: MTS cell viability assay. The format is cell-based. Conditions: concentrations below 20 μM, 24 h of treatment.
Data set [5] relates to A549 cells. Put plainly: Colony formation. The format is cell-based. Particulars: 10 days. The procedure, abridged:
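A549 cells seeded at 100 cells/well in RPMI with 10% FBS and 100 U/mL penicillin/streptomycin, then incubated overnight. Exposed to test compound for 10 days; final DMSO 0.2%, with 0.2% DMSO as vehicle control. Fixed with 4% paraformaldehyde (20 min), stained with 0.5% crystal violet (20 min), photographed and image-analysed. A colony is an aggregate of >50 cells.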

Data set [6] relates to MIF-induced ERK phosphorylation in A549 cells. As to the kind of experiment: MIF-induced ERK phosphorylation, Western blot. Type of data set: cell-based. Particulars: 10 μM, 150 ng/mL MIF.
The target in data set [7] is bovine serum albumin (BSA) (Bos taurus, UniProt P02769). Put plainly: Fluorescence quenching control with BSA. Type of data set: binding. Particulars: 800 nM BSA, 50 nM fluorophore.
The target of data set [8] is T1, MIF. Put plainly: FID assay with 6d as fluorescent indicator. The format is binding.
Another data set concerns the target T2, MIF–sCD74 interaction (Homo sapiens, UniProt P14174).
T2 sequence (P14174 2-115 limits assumed): T1 sequence (P14174 2-115 limits assumed)
As to the kind of experiment: ELISA of MBP–sCD74 binding to coated MIF. Particulars: at concentrations up to 50 μM. The procedure, abridged: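 Recombinant C-terminal His-tagged human MIF (E. coli-expressed, Ni-purified) coated at 250 nM overnight at 4 °C, then blocked with 2% BSA and washed. His/MBP-purified MBP–sCD74 (500 nM) was premixed with test compound (1–100 μM, added in DMSO) for 10 min at RT, then applied to wells for 30 min at RT. Controls: DMSO vehicle and no-sCD74. Detection used rabbit anti-CD74 (1:1000) then goat anti-rabbit HRP (1:1000), each 30 min at RT.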

Sequence of bovine serum albumin (BSA) (P02769 25-607): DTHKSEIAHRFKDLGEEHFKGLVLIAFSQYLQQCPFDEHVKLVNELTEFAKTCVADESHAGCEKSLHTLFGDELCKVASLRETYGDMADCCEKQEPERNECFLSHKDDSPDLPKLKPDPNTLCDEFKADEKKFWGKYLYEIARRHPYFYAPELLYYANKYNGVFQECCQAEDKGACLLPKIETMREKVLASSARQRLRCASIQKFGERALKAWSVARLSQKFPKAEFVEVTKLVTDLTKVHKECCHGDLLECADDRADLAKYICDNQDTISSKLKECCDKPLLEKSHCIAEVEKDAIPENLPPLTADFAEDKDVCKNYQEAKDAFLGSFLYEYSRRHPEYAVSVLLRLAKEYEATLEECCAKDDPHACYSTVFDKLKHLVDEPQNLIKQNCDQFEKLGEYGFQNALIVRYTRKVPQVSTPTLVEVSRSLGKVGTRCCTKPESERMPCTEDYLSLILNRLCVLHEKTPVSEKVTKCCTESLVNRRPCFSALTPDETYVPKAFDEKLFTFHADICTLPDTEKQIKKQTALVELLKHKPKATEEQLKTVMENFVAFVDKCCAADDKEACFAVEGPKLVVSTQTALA

For “4-(4-(isoquinolin-3-yl)-1H-1,2,3-triazol-1-yl)phenol [Compound 10, reference compound]”, at MIF [1], the Kd was 0.47 ± 0.08 µM. For the same molecule, the Ki on MIF [2] (4-HPP conversion assay, Ki = IC50/(1 + 0.5/Km)) stood at 0.44 ± 0.03 µM.

On to `O=c1oc2cc(O)ccc2cc1-c1ccccc1` [Compound 6a, 7-Hydroxy-3-phenyl-2H-chromen-2-one], for which the “enhanced potency compared to inhibitor 2” value on MIF [2] (Ki ratio vs 2) amounted to 10 fold.

As to `COc1ccc(-c2cc3ccc(O)cc3oc2=O)cc1` [Compound 6d, 7-Hydroxy-3-(4-methoxyphenyl)-2H-chromen-2-one], the fluorescence quantum yield in data set [3] turned out to be 0.25.

Regarding `O=C(O)c1ccc(-c2ccc(-c3cc4ccc(O)cc4oc3=O)cc2)cc1` [Compound 7, 4′-(7-Hydroxy-2-oxo-2H-chromen-3-yl)-[1,1′-biphenyl]-4-carboxylic Acid], the cell viability entry with A549 cells [4] is “did not inhibit cell viability”. The colony formation result with A549 cells [5] (2.5 μM) is “significantly lower numbers of colonies”. Also, in the data set on A549 cells [5] (10 μM), the colony formation result is “significantly lower numbers of colonies”. Moreover, the “MIF-induced ERK phosphorylation” value in [6] was “attenuated MIF-induced ERK phosphorylation”. This molecule displayed a fluorescence quantum yield in data set [3] of 0.32. Besides, the “fluorescence quenching by BSA” value in data set [7] is reported as “no fluorescence quenching”. In addition, on MIF [2], half-maximal inhibition (IC50) required 0.071 ± 0.003 µM, the “LE (ligand efficiency)” value was determined as 0.37 and the “LLE (lipophilic ligand efficiency)” value was 5.80. In addition, the “mode of inhibition (enzyme kinetics)” value at MIF [2] (Lineweaver–Burk plot vs 4-HPP) is “binds in competition with 4-HPP”. At MIF [2] (vs 6l), the “increased potency compared to precursor 6l” value came out at 10 fold.

`COc1ccc(N2Cc3ccc(O)cc3OC2=O)cc1OC` [Compound 8, 3-(3,4-Dimethoxyphenyl)-7-hydroxy-3,4-dihydro-2H-benzo[e][1,3]oxazin-2-one, reference compound] came in with an EC50 at MIF [8] of 0.386 ± 0.044 µM. For the same molecule, the “inhibition of MIF–sCD74 binding” value at MIF–sCD74 interaction is “did not demonstrate inhibition”. At MIF [2], the “LE (ligand efficiency)” value worked out at 0.43 and the “LLE (lipophilic ligand efficiency)” value worked out at 4.85.

As for `O=C(NCc1cn(-c2ccc(O)c(F)c2)nn1)c1cc2cc(Cl)ccc2[nH]1` [Compound 13, 5-chloro-N-((1-(3-fluoro-4-hydroxyphenyl)-1H-1,2,3-triazol-4-yl)methyl)-1H-indole-2-carboxamide, reference compound], the colony formation entry in the data set with A549 cells [5] (10 μM) is reported as “inhibited colony formation”. For the same molecule, on MIF [2], the “LE (ligand efficiency)” value came out at 0.30 and the “LLE (lipophilic ligand efficiency)” value is reported as 2.05.

Consider `COC(=O)CC1CC(c2ccc(O)cc2)=NO1` (stereo not drawn) [ISO-1, methyl 2-(3-(4-hydroxyphenyl)-4,5-dihydroisoxazol-5-yl)acetate, reference compound], for which the “inhibition of MIF–sCD74 binding” value at MIF–sCD74 interaction was “did not demonstrate inhibition”. Besides, in the data set with A549 cells [5] (100 μM), the colony formation entry is reported as “inhibited colony formation”.
